Experimental findings from ChEMBL document CHEMBL4265978, “In search of constrained FTY720 and phytosphingosine analogs as dual acting anticancer agents targeting metabolic and epigenetic pathways” (Eur J Med Chem, 2018) are described below.

Activity calls are given as the source filed them. No cut-off for these calls is given here.

In general, IC50 refers to the midpoint of a concentration-inhibition curve. Read a low IC50 as greater potency.

Test [1] relates to FL5.12. In words: Downregulation of CD98 expression in mouse FL5.12 cells at 10 uM after 3 hrs by DAPI staining-based FACS analysis relative to control. It counts as functional. In short, it runs like this: (§1)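 FL5.12 cells plated at 225-250,000/mL and treated 3 h. 150-200,000 cells stained in triplicate on ice for 30 min with PE-anti-mouse CD98, with PE rat IgG2a κ as isotype control. Read by flow cytometry, gated on viable cells (DAPI exclusion or scatter). Loss given as mean of at least 2 biological replicates.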
A general note: A flow cytometer gives signals particle by particle.

Test [2] has as its system FL5.12. In words: Downregulation of CD98 expression in mouse FL5.12 cells at 2.5 uM after 3 hrs by DAPI staining-based FACS analysis relative to control. It is filed as functional. In short, it runs like this:
as §1

The subject of test [3] is FL5.12. In words: Cytotoxicity against mouse FL5.12 cells assessed as vacuole formation at 10 uM after 3 hrs by […]. It counts as functional, cell-based. In outline: (§2)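 FL5.12 cells treated at 200,000/mL for 3 h, then imaged at 100× by brightfield/DIC. At least 5 images per condition, at least 2 biological replicates. Two researchers scored each replicate independently: 0 no vacuoles, + some cells, ++ most cells with at least 1 vacuole, +++ all cells heavily vacuolated.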

Test [4] deals with FL5.12. In words: Downregulation of CD98 expression in mouse FL5.12 cells at 40 uM after 3 hrs by DAPI staining-based FACS analysis relative to control. It is filed as functional. In outline:
as §1

Test [5] has as its system FL5.12. Description: Cytotoxicity against mouse FL5.12 cells after 48 hrs by DAPI or propidium iodide staining-based flow cytometric analysis. It counts as functional, cell-based. Particulars: FL5.12, 48 h. In outline:
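FL5.12 (murine hematopoietic, IL-3-dependent) cells treated at 25,000/mL; viability read at 48 h by DAPI or propidium iodide dye exclusion on flow cytometry. IC50 fitted, reported with 95% confidence interval.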

Test [6] concerns FL5.12. Description: Cytotoxicity against mouse FL5.12 cells assessed as vacuole formation at 40 uM after 3 hrs by […]. It counts as functional, cell-based. In outline:
as §2

In test [7] the test system is FL5.12. In words: Cytotoxicity against mouse FL5.12 cells assessed as vacuole formation at 2.5 uM after 3 hrs by […]. It is filed as functional, cell-based. In short, it runs like this: as §2
Test [8] concerns the target Histone deacetylase (Homo sapiens) (UniProt Q13547+O15379+Q9UBN7+Q92769+Q9UQL6+Q8WUI4+Q9BY41+Q96DB2+P56524+Q9UKV0+Q969S8). Description: Inhibition of HDAC in human HeLa cell extract at 10 to 20 uM after 15 to 30 mins by COLOR DE LYS-based colorimetric method. It counts as protein assay. In short, it runs like this:
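Recombinant HDAC1 or HeLa extract incubated with acetylated lysine substrate at 37°C for 15-30 min. Developer then added: 10-15 min at 37°C with absorbance at 405 nm (colorimetric kit), or 15 min at RT with fluorescence at ex 355/em 460 nm, corrected using ± trichostatin A.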

In the case of `Cc1nc(CCCCCCCc2ccc([C@H]3CCN[C@@H]3CO)cc2)co1.Cl`, the values for the Activity in test [1], in test [2] and in test [4] were 33%, 5% and 61%, respectively. In addition, the outcome in test [3] and in test [6] was inactive. This compound registered a 50% inhibitory concentration (IC50) in test [5] of 8.4 µM.

Turning to `Cl.OC[C@H]1NCC[C@@H]1c1ccc(CCCOCc2ccccc2)cc1`, the values for the Activity in test [1], in test [2] and in test [4] were 14%, 11% and 51%, respectively. The result in test [3] and in test [6] was inactive. The same compound registered a 50% inhibitory concentration (IC50) in test [5] of 10.9 µM.

Take `CCCCCCCCc1ccc(C(=O)[C@H]2C[C@H](O)CN2)cc1.Cl`: the result in test [7] was inactive. Moreover, the Activity in test [1] came out at 51%; in test [2], 12%; in test [4], 41%. For the same compound, the outcome in test [3] and in test [6] was Active. In test [5], the half-maximal inhibitory concentration (IC50) is 15.3 µM.

For `CCCCCCCCc1ccc(C(=O)CC[C@H]2C[C@H](CO)CN2)cc1.Cl`, the result in test [7] was inactive. The Activity is given as 46% in test [1] and 8% in test [2]. Besides, in test [3], the outcome was Active. The compound further yielded a 50% inhibitory concentration (IC50) in test [5] of 4 µM.

As to `CCCCCCCCc1ccc(CC(=O)[C@H]2C[C@H](OP(=O)(O)O)CN2)cc1.Cl`, the Activity in test [1] came out at 5%; in test [4], 8%. For the same compound, the outcome in test [3] and in test [6] was inactive. Further, the IC50 in test [5] was 25.3 µM. Besides, the inhibition entry in test [8] is “inactive”.

As for `CCCCCCCCc1ccc(C(=O)C[C@@H]2C[C@@H](O)CN2)cc1.Cl`, the outcome in test [7] and in test [3] was Active. Further, the Activity in test [1] is 46%; in test [2], 22%. Inhibition in test [5] was half-maximal at 2.1 µM (IC50).

In the case of `CCCCCCCCc1ccc(CC(O)[C@H]2C[C@H](O)CN2)cc1.Cl` (some centres undefined), the outcome in test [7] was inactive. Further, the Activity in test [1] is recorded as 62%; in test [2] it was 9%. Besides, the result in test [3] was Active. In test [5], this compound displayed a half-maximal inhibitory concentration (IC50) of 1.8 µM. For the same compound, the inhibition entry in test [8] is “inactive”.

As for `CCCCCCCCc1ccc(C[C@@H]2C[C@@H](O)CN2)cc1`, the outcome in test [7] and in test [3] was Active. The Activity is listed as 63% in test [1] and 40% in test [2]. The same compound yielded an IC50 in test [5] of 2.2 µM.

Take `CCCCCCCCc1ccc([C@@H]2CC[C@H]3C[C@H](CO)CN32)cc1.Cl`: the result in test [7] and in test [3] was inactive. Further, the Activity is reported as 32% in test [1], 0% in test [2] and 68% in test [4]. In test [5], the IC50 stood at 12.2 µM. In test [6], the result was Active.

Regarding `CC(=O)CCCCCCc1ccc([C@H]2CCN[C@@H]2CO)cc1.Cl`, the results for the Activity in test [1], in test [2] and in test [4] were -8%, -15% and 23%, respectively. Besides, the outcome in test [3] and in test [6] was inactive. This compound also displayed a concentration for half-maximal inhibition (IC50) in test [5] of 15.1 µM.

For `CCCCCCCCc1ccc(C(=O)C[C@@H]2CCCN2)cc1.Cl`, the outcome in test [7] and in test [3] was Active. The Activity in test [1] amounted to 57%; in test [2], 28%. Moreover, inhibition in test [5] was half-maximal at 2.5 µM (IC50).

Consider `O=C(CCCCCCC(=O)Nc1ccccc1)NO`, for which the result in test [3] was Active.

Consider `CCCCCCCCc1ccc(CC(=O)[C@H]2C[C@H](O)CN2)cc1.Cl`, for which the outcome in test [7] and in test [3] was inactive. The results for the Activity in test [1], in test [2] and in test [4] were 16%, 11% and 54%, respectively. Moreover, the 50% inhibitory concentration (IC50) in test [5] worked out at 17.1 µM. Also, the result in test [6] was Active.

Consider `CCCCCCCCc1ccc(CCC(N)(CO)CO)cc1` [FINGOLIMOD], for which the outcome in test [7] and in test [3] was Active. For the same compound, the Activity in test [1] is 63%; in test [2], 30%. In addition, 2.1 µM corresponded to half-maximal inhibition in test [5] (IC50).

Turning to `CCCCCCCCc1ccc(CC[C@@H]2CCCN2)cc1.Cl`, the outcome in test [7] and in test [3] was Active. The Activity was found to be 63% in test [1] and 41% in test [2]. The same compound displayed an IC50 in test [5] of 2.8 µM.

In the case of `CCCCCCCCc1ccc(C(=O)[C@H]2C[C@H](OP(=O)(O)O)CN2)cc1.Cl`, the result in test [7], in test [3] and in test [6] was inactive. Moreover, the Activity in test [1] was -9%; in test [4], 0%. In test [5], this compound registered a 50% inhibitory concentration (IC50) of 12.8 µM.

With `CCCCCCCCc1ccc(C(=O)[C@@H]2C[C@@H](O)CN2)cc1.Cl`, the outcome in test [7] was inactive. Further, the Activity in test [1] was found to be 9%; in test [2], 2%; in test [4], 48%. In test [5], this compound returned an IC50 of 28.1 µM. Besides, the outcome in test [6] was Active.

Consider `CCCCCCCCc1ccc(CC(=O)[C@@H]2C[C@@H](O)CN2)cc1.Cl`, for which the outcome in test [7] and in test [3] was inactive. The Activity in test [1] was found to be 23%; in test [2], 13%; in test [4], 59%. The compound further came in with an IC50 in test [5] of 18.6 µM. In addition, the result in test [6] was Active.

`Cc1nc(/C=C/CCCCCc2ccc([C@H]3CCN[C@@H]3CO)cc2)co1.Cl`: the Activity in test [1] was determined as 18%; in test [2], 5%; in test [4], 61%. Also, the result in test [3] and in test [6] was inactive. The 50% inhibitory concentration (IC50) in test [5] was 10.2 µM.

On to `CCCCCCCCc1ccc(C(C[C@@H]2CCCN2)OC)cc1.Cl` (some centres undefined), for which the outcome in test [7] was inactive. Besides, the Activity came to 58% in test [1] and 16% in test [2]. The outcome in test [3] was Active. Besides, in test [5], the IC50 came out at 3 µM.

As for `CCCCCCCCc1ccc(CC(=O)[C@@H]2C[C@@H](OP(=O)(O)O)CN2)cc1.Cl`, the Activity in test [1] is given as 3%; in test [4], 0%. Besides, the result in test [3] and in test [6] was inactive. The 50% inhibitory concentration (IC50) in test [5] was found to be 25 µM. The inhibition entry in test [8] was “inactive”.

As to `CCCCCCCCc1ccc(C(=O)[C@H]2C[C@H](CO)CN2)cc1.Cl`, the result in test [7] and in test [3] was inactive. Besides, the Activity is listed as 19% in test [1], 0% in test [2] and 61% in test [4]. This compound gave a half-maximal inhibitory concentration (IC50) in test [5] of 19.6 µM. Further, in test [6], the outcome was Active.

Turning to `CCCCCCCCc1ccc(CC(O)[C@@H]2C[C@@H](O)CN2)cc1.Cl` (some centres undefined), the outcome in test [7] and in test [3] was Active. Further, the Activity in test [1] was determined as 62%; in test [2] it was 19%. In test [5], the concentration for half-maximal inhibition (IC50) was determined as 3 µM. Further, the inhibition entry in test [8] was “inactive”.

Turning to `CCCCCCCCc1ccc(C(=O)[C@@H]2C[C@@H](OP(=O)(O)O)CN2)cc1.Cl`, the outcome in test [7], in test [3] and in test [6] was inactive. Moreover, the Activity in test [1] is listed as 3%; in test [4], -8%. The IC50 in test [5] turned out to be 12.9 µM.

On to `CCCCCCCCc1ccc(C(=O)[C@@H]2CCCN2)cc1.Cl`, for which the outcome in test [7] and in test [3] was inactive. The Activity is on record as -4% in test [1], -21% in test [2] and 33% in test [4]. In test [5], this compound yielded a half-maximal inhibitory concentration (IC50) greater than 40 µM. The outcome in test [6] was Active.

Turning to `CCCCCCCCc1ccc([C@H]2CCN[C@@H]2CO)cc1`, the outcome in test [7] and in test [3] was Active. Moreover, the Activity in test [1] turned out to be 66%; in test [2] it was 41%. Further, half-maximal inhibition in test [5] (IC50) required 2.1 µM.

Take `CCCCCCCCc1ccc(C(=O)CC[C@@H]2C[C@@H](O)CN2)cc1.Cl`: the result in test [7] and in test [3] was Active. In addition, the Activity in test [1] stood at 52%; in test [2], 15%. Moreover, the IC50 in test [5] came to 2.1 µM.
